Here are results for 5 compounds from ChEMBL document CHEMBL3272036, “Reactions of 2-acyloxyisobutyryl halides with nucleosides. Synthesis and biological evaluation of some 3"-acyl and 3',5'-diacyl derivatives of 1-beta-D-arabinofuranosylcytosine” (J Med Chem, 1976).

Values after ≈ are worked out from the molar mass of the structure shown. Active and inactive are the calls of the source. The calls are words filed in the database; no cut-off is given here.

One test deals with Vaccinia virus. Briefly: Antiviral activity against Vaccinia virus IHD infected in African green monkey BGM cells assessed as plaque reduction measured on day 5 by disk diffusion assay. It is filed as functional. As to conditions: Orthopoxvirus vaccinia, 120 h, read-out: ED50 (the source's name).
The subject of another test is Herpesviridae sp. Briefly: Antiviral activity against Herpes Simplex virus HF infected in African green monkey BGM cells assessed as plaque reduction measured on day 5 by disk diffusion assay. Format: functional. The conditions noted are these: 120 h, read-out: ED50 (the source's name).
Test [1] concerns L1210. Description: Antitumor activity against mouse L1210 cells allografted in BDF1 mouse assessed as increase in life span at 200 mg/kg, ip administered as single dose relative to vehicle-treated control. It is filed as functional. As to conditions: route intraperitoneal. In outline:
(§1)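 Single intraperitoneal injection given 24 h after the leukemic cells were introduced, at 100, 200, 500 or 1000 mg/kg. Read-out is % increase in life span (ILS), with the count of 30-day survivors per group recorded (group sizes 7–8 mice).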

For the next test, the system named is HeLa. Description: Cytotoxicity against human HeLa cells after 48 hrs by Coulter counter analysis. The conditions noted are these: read-out: ED50 (the source's name). Format: functional.
The test system of test [2] is L1210. Briefly: Antitumor activity against mouse L1210 cells allografted in BDF1 mouse assessed as survival at 200 mg/kg, ip administered as single dose measured on day 30 relative to vehicle-treated control. It is filed as functional, organism-based. More on the design: dose 200 mg/kg. The method in brief:
(§2)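 Leukemic L1210 cells were introduced into mice. Each compound was then given as a single intraperitoneal injection 24 h later. Activity is expressed as % increase in life span (ILS), with the count of 30-day survivors per group. Doses tested were 100, 200, 500 and 1000 mg/kg.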

Test [3] deals with L1210. Description: Antitumor activity against mouse L1210 cells allografted in BDF1 mouse assessed as survival at 50 mg/kg, ip administered as single dose measured on day 30 relative to vehicle-treated control. Format: functional, organism-based. Also on record: dose 50 mg/kg.
The test system of test [4] is L1210. Briefly: Antitumor activity against mouse L1210 cells allografted in BDF1 mouse assessed as increase in life span at 100 mg/kg, ip administered as single dose relative to vehicle-treated control. It is filed as functional. As to conditions: route intraperitoneal. In outline: as §1
Test [5] deals with L1210. Briefly: Antitumor activity against mouse L1210 cells allografted in BDF1 mouse assessed as survival at 100 mg/kg, ip administered as single dose measured on day 30 relative to vehicle-treated control. Format: functional, organism-based. More on the design: dose 100 mg/kg. In outline:
as §2

The test system of test [6] is L1210. Briefly: Antitumor activity against mouse L1210 cells allografted in BDF1 mouse assessed as increase in life span at 500 mg/kg, ip administered as single dose relative to vehicle-treated control. Format: functional. The conditions noted are these: route intraperitoneal. In outline:
as §1

The test system of test [7] is L1210. Briefly: Antitumor activity against mouse L1210 cells allografted in BDF1 mouse assessed as increase in life span at 1000 mg/kg, ip administered as single dose relative to vehicle-treated control. Format: functional. The conditions noted are these: route intraperitoneal. In outline: as §1
Test [8] concerns L1210. Briefly: Antitumor activity against mouse L1210 cells allografted in BDF1 mouse assessed as survival at 500 mg/kg, ip administered as single dose measured on day 30 relative to vehicle-treated control. It is filed as functional, organism-based. More on the design: dose 500 mg/kg. The method in brief: as §2
The test system of test [9] is L1210. Briefly: Antitumor activity against mouse L1210 cells allografted in BDF1 mouse assessed as survival at 1000 mg/kg, ip administered as single dose measured on day 30 relative to vehicle-treated control. It is filed as functional, organism-based. Also on record: dose 1000 mg/kg. In outline:
as §2

Test [10] concerns L1210. Description: Antitumor activity against mouse L1210 cells allografted in ip dosed mouse administered as single dose relative to vehicle-treated control. Format: functional. In outline:
as §2

Test [11] concerns L1210. Description: Chemotherapeutic index, ratio of ILSmax for antitumor activity against mouse L1210 cells allografted in BDF1 mouse to ILS30 for antitumor activity against mouse L1210 cells allografted in BDF1 mouse. Format: functional. In outline: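 Dose-response curves were determined in L1210-bearing mice, each receiving a single ip injection 24 h after leukemic cell introduction. Chemotherapeutic index = the dose producing maximum % ILS divided by the dose giving 30% ILS.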

For `CCCCCC(=O)O[C@H]1[C@H](O)[C@H](n2ccc(N)nc2=O)O[C@@H]1CO`, the values for the EC50 with Vaccinia virus, in the test on Herpesviridae sp. and in the test on HeLa were 480 nM, 1500 nM and 0.05 µg/mL (≈ 0.146 µM), respectively. Moreover, the ILS at 200 mg/kg in the test on L1210 [1] was determined as 21%. The result in the test on L1210 [2] and in the test on L1210 [3] was inactive. The ILS at 100 mg/kg with L1210 [4] is 5%.
Turning to `CCCCCCCC/C=C\CCCCCCCC(=O)OC[C@H]1O[C@@H](n2ccc(N)nc2=O)[C@@H](O)[C@@H]1OC(=O)CCCCCCC/C=C\CCCCCCCC.Cl`, the results for the EC50 in the test on Vaccinia virus, with Herpesviridae sp. and in the test on HeLa were 17500 nM, greater than 30000 nM and 1.1 µg/mL, respectively. Besides, the ILS at 200 mg/kg with L1210 [1] is greater than 190%. Also, the result in the test with L1210 [3] was inactive. Further, the ILS at 100 mg/kg in the test with L1210 [4] was determined as 70%.
For the compound `CCCCCCCCCCCCCCCC(=O)O[C@H]1[C@H](O)[C@H](n2ccc(N)nc2=O)O[C@@H]1CO`, the figures for the EC50 in the test with Vaccinia virus, in the test on Herpesviridae sp. and in the test with HeLa were 140 nM, 670 nM and 0.24 µg/mL (≈ 0.498 µM), respectively. Also, the outcome in the test on L1210 [5] and in the test with L1210 [2] was Active. Moreover, the ILS at 200 mg/kg in the test on L1210 [1] was greater than 295%. For the same compound, the ILS at 500 mg/kg with L1210 [6] was -20%. In addition, the ILS at 1000 mg/kg in the test with L1210 [7] was -19%. For the same compound, the ILS at 100 mg/kg with L1210 [4] was greater than 295%. Further, the result in the test on L1210 [8] and in the test with L1210 [9] was inactive. In the test with L1210 [10], this compound registered an ILS30 of 1 mg/kg. In the test on L1210 [10], the ILSmax was found to be 200 mg/kg. Also, in the test on L1210 [11], the Ratio turned out to be 200.
For `CCCCCCCCCCCC(=O)O[C@H]1[C@H](O)[C@H](n2ccc(N)nc2=O)O[C@@H]1CO`, the EC50 with Vaccinia virus was found to be 50 nM; in the test with Herpesviridae sp. it was 250 nM; in the test on HeLa it was 0.08 µg/mL (≈ 0.188 µM). Besides, the ILS at 200 mg/kg in the test with L1210 [1] was greater than 257%. Further, the ILS at 1000 mg/kg in the test on L1210 [7] is -28%. For the same compound, the outcome in the test on L1210 [3] was Active. The ILS at 100 mg/kg in the test on L1210 [4] is greater than 258%. Besides, in the test with L1210 [9], the outcome was inactive.
`CCCCCCCC/C=C/CCCCCCCC(=O)OC[C@H]1O[C@@H](n2ccc(N)nc2=O)[C@@H](O)[C@@H]1OC(=O)CCCCCCC/C=C/CCCCCCCC`: the EC50 in the test on Vaccinia virus was greater than 30000 nM; with Herpesviridae sp. it was greater than 30000 nM; in the test with HeLa, 2.5 µg/mL (≈ 3.24 µM). For the same compound, the ILS at 200 mg/kg in the test on L1210 [1] is greater than 253%. For the same compound, in the test on L1210 [3], the result was inactive. The ILS at 100 mg/kg in the test on L1210 [4] came out at 14%.
